Measurements as given in ChEMBL document CHEMBL1125200, “Structure-activity relationships of estrogenic ligands: synthesis and evaluation of (17 alpha, 20E)- and (17 alpha, 20Z)-21-halo-19-norpregna-1,3,5(10),20-tetraene-3,17 beta-diols” (J Med Chem, 1991).

Assays:
[1] = molecular target: T1, Estrogen receptor (Rattus norvegicus) (UniProt P06211+Q62986); experiment: Relative binding affinity (RBA) for estrogen receptor of rat uterine cytosol at OC relative to Estradiol; type: protein assay
Summary of the method: (§1)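 Uterine cytosol from immature female Holtzman rats (21–25 days old), stored in liquid nitrogen. Competition assay with varying concentrations of unlabeled competitor against [³H]estradiol, incubated at 0–4 °C for 1–2 h. RBA is reported relative to estradiol (RBA = 100).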

[2] = molecular target: T1, Estrogen receptor (Rattus norvegicus); experiment: Relative binding affinity (RBA) for estrogen receptor of rat uterine cytosol at 25 degree C relative to Estradiol; type: protein assay
Summary of the method: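 Cytosol source is the uterus of immature female Holtzman rats (21–25 days old), kept in liquid nitrogen. Graded concentrations of unlabeled ligand compete with [³H]estradiol during an 18 h incubation at 25 °C. RBA is expressed against estradiol set at 100.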

[3] = molecular target: T2, Estrogen receptor (Ovis aries) (UniProt P49885+Q9TU15); experiment: Relative binding affinity (RBA) for estrogen receptor in lamb uterine cytosol at OC relative to Estradiol; type: protein assay; conditions: Uterus
Summary of the method: (§2)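 Competitive estrogen receptor binding in lamb uterine cytosol, with estradiol as the standard ligand (RBA = 100). Incubation was at 0–4 °C for 1–2 h.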

[4] = molecular target: T1, Estrogen receptor (Rattus norvegicus); experiment: Relative binding affinity (RBA) for estrogen receptor in rat uterine cytosol at OC relative to Estradiol; conditions: Uterus; summary of the method: as §1
[5] = molecular target: T2, Estrogen receptor (Ovis aries); experiment: Relative binding affinity (RBA) for estrogen receptor of lamb uterine cytosol at OC relative to Estradiol; type: protein assay; summary of the method: as §2

relative binding affinity (RBA) [1] | RBA [2] | relative binding affinity (RBA) [3] | relative binding affinity (RBA) [4] | relative binding affinity (RBA) [5] | Compound
77 | 62 |  |  |  | C[C@]12CC[C@@H]3c4ccc(O)cc4CC[C@H]3[C@@H]1CC[C@@]2(O)/C=C\I
195 | 661 | 117 |  |  | C[C@]12CC[C@@H]3c4ccc(O)cc4CC[C@H]3[C@@H]1CC[C@@]2(O)/C=C/Br
202 | 776 |  |  |  | C[C@]12CC[C@@H]3c4ccc(O)cc4CC[C@H]3[C@@H]1CC[C@@]2(O)/C=C/I
 | 89 |  | 102 | 115 | C[C@]12CC[C@@H]3c4ccc(O)cc4CC[C@H]3[C@@H]1CC[C@@]2(O)/C=C\Cl
 | 56 |  | 78 | 71 | C[C@]12CC[C@@H]3c4ccc(O)cc4CC[C@H]3[C@@H]1CC[C@@]2(O)/C=C\Br
126 | 199 | 74 |  |  | C[C@]12CC[C@@H]3c4ccc(O)cc4CC[C@H]3[C@@H]1CC[C@@]2(O)/C=C/Cl
